Key:
[1] = Diuretic activity at 40 mg/kg (screening dose-84 umol/kg) in male […] in a one stage experiment; T/C = urine vol of treated rats / urine vol of control rats; type: functional
Procedure, shortened: (§1)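 40 mg/kg given by gavage in 25 mL/kg 0.9% saline with 0.5% (carboxymethyl)cellulose. Four rats per agent, two per metabolism cage; 20 controls; 5 h urine. T/C = treated/control urine volume. Stage-1 T/C of 1.66 or more leads to stage 2; product T/C1·T/C2 of 3.34 or more counts as active.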

[2] = Diuretic activity at 40 mg/kg (screening dose-90.1 umol/kg) in […] in a one stage experiment; T/C = urine vol of treated rats / urine vol of control rats; type: functional; procedure, shortened: as §1
[3] = Diuretic activity at 40 mg/kg (screening dose-84.7 umol/kg) in […] in a one stage experiment; T/C = urine vol of treated rats / urine vol of control rats; type: functional; procedure, shortened: as §1
Rattus norvegicus [4] = assay: Mean excretion of potassium in conscious rats at a dose of 100 mg/kg given orally; type: ADME, organism-based; set-up: dose 100 mg/kg, route oral; details: in vivo, po
Procedure, shortened: (§2)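 Secondary dose-response in male Sprague-Dawley rats (~160 g), fasted and hydrated as in the primary screen. Oral gavage at 0.3-100 mg/kg in 25 mL/kg saline/0.5% CMC, three cages of two rats per dose. Urine collected 5 h; Na, K, Cl, HCO3 measured. Values are mean excretion (mequiv), compared with controls at P < 0.05.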

Rattus norvegicus [5] = assay: Mean excretion of chloride in conscious rats at a dose of 30 mg/kg given orally; type: ADME, organism-based; set-up: dose 30 mg/kg, route oral; details: in vivo, po; procedure, shortened: as §2
Rattus norvegicus [6] = assay: Mean excretion of chloride in conscious rats at a dose of 10 mg/kg given orally; type: ADME, organism-based; set-up: dose 10 mg/kg, route oral; details: in vivo, po; procedure, shortened: as §2
Rattus norvegicus [7] = organism: Rattus norvegicus; assay: […]; type: ADME, organism-based, Urine; set-up: dose 3 mg/kg, route oral; details: in vivo, po, 3 mg/kg
Procedure, shortened: (§3)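 Male Sprague-Dawley rats, about 160 g, fasted 24 h and water withheld 1 1/2 h beforehand; food and water withheld during the test. Dosing by gavage with 25 mL/kg 0.9% saline containing 0.5% (carboxymethyl)cellulose, agent dissolved or suspended. Three cages of two rats each per dose, held in metabolism cages. Urine collected over 5 h. Volume given in mL, Na+ in mequiv. Significance versus control at P < 0.05.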

Rattus norvegicus [8] = assay: Mean excretion of potassium in conscious rats at a dose of 0.3 mg/kg given orally; type: ADME, organism-based; set-up: dose 0.3 mg/kg, route oral; details: in vivo, po; procedure, shortened: as §2
Rattus norvegicus [9] = assay: Mean excretion of […] in conscious rats at a dose of 1.0 mg/kg given orally; type: ADME, organism-based; set-up: dose 1 mg/kg, route oral; details: in vivo, po; procedure, shortened: as §3
Rattus norvegicus [10] = assay: Mean excretion of chloride in conscious rats at a dose of 3.0 mg/kg given orally; type: ADME, organism-based; set-up: dose 3 mg/kg, route oral; details: in vivo, po; procedure, shortened: as §2
Rattus norvegicus [11] = assay: Mean excretion of potassium in conscious rats at a dose of 30 mg/kg given orally; type: ADME, organism-based; set-up: dose 30 mg/kg, route oral; details: in vivo, po; procedure, shortened: as §2
Rattus norvegicus [12] = assay: Mean excretion of potassium in conscious rats at a dose of 10 mg/kg given orally; type: ADME, organism-based; set-up: dose 10 mg/kg, route oral; details: in vivo, po; procedure, shortened: as §2
Rattus norvegicus [13] = assay: Mean excretion of sodium in conscious rats at a dose of 100 mg/kg given orally; type: ADME, organism-based; set-up: dose 100 mg/kg, route oral; details: in vivo, po; procedure, shortened: as §3
Rattus norvegicus [14] = organism: Rattus norvegicus; assay: […]; type: ADME, organism-based, Urine; set-up: dose 100 mg/kg, route oral; details: in vivo, po, 100 mg/kg; procedure, shortened: as §3
Rattus norvegicus [15] = assay: Mean excretion of sodium in conscious rats at a dose of 0.3 mg/kg given orally; type: ADME, organism-based; set-up: dose 0.3 mg/kg, route oral; details: in vivo, po; procedure, shortened: as §3
Rattus norvegicus [16] = organism: Rattus norvegicus; assay: […]; type: ADME, organism-based, Urine; set-up: dose 1 mg/kg, route oral; details: in vivo, po, 1 mg/kg
Procedure, shortened: (§4)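 Dose-response test in male Sprague-Dawley rats of about 160 g, fasted 24 h, with water withheld 1½ h before and during the test. Each rat got a single gavage of 25 mL/kg 0.9% saline with 0.5% carboxymethylcellulose carrying the agent (0.3–100 mg/kg range). Rats were housed two per metabolism cage, and urine was collected for 5 h. Mean urine volume (mL) was compared with controls (P < 0.05).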

Rattus norvegicus [17] = assay: Mean excretion of potassium in conscious rats at a dose of 1.0 mg/kg given orally; type: ADME, organism-based; set-up: dose 1 mg/kg, route oral; details: in vivo, po; procedure, shortened: as §2
Rattus norvegicus [18] = assay: Mean excretion of sodium in conscious rats at a dose of 3.0 mg/kg given orally; type: ADME, organism-based; set-up: dose 3 mg/kg, route oral; details: in vivo, po; procedure, shortened: as §3
Rattus norvegicus [19] = assay: Mean excretion of sodium in conscious rats at a dose of 10 mg/kg given orally; type: ADME, organism-based; set-up: dose 10 mg/kg, route oral; details: in vivo, po; procedure, shortened: as §3
Rattus norvegicus [20] = organism: Rattus norvegicus; assay: […]; type: ADME, organism-based, Urine; set-up: dose 10 mg/kg, route oral; details: in vivo, po, 10 mg/kg; procedure, shortened: as §3
Rattus norvegicus [21] = assay: (§5) Mean excretion of Cl- in conscious rats at a dose of 0.3 mg/kg given orally; type: ADME, organism-based, Urine; set-up: dose 0.3 mg/kg, route oral; details: in vivo, po; procedure, shortened: as §4
Rattus norvegicus [22] = assay: Mean excretion of sodium in conscious rats at a dose of 30 mg/kg given orally; type: ADME, organism-based; set-up: dose 30 mg/kg, route oral; details: in vivo, po; procedure, shortened: as §3
Rattus norvegicus [23] = assay: Mean excretion of chloride in conscious rats at a dose of 100 mg/kg given orally; type: ADME, organism-based; set-up: dose 100 mg/kg, route oral; details: in vivo, po; procedure, shortened: as §2
Rattus norvegicus [24] = organism: Rattus norvegicus; assay: […]; type: ADME, organism-based, Urine; set-up: dose 0.3 mg/kg, route oral; details: in vivo, po, 0.3 mg/kg; procedure, shortened: as §4
Rattus norvegicus [25] = assay: Mean excretion of potassium in conscious rats at a dose of 3.0 mg/kg given orally; type: ADME, organism-based; set-up: dose 3 mg/kg, route oral; details: in vivo, po; procedure, shortened: as §2
Rattus norvegicus [26] = assay: Mean excretion of chloride in conscious rats at a dose of 1.0 mg/kg given orally; type: ADME, organism-based; set-up: dose 1 mg/kg, route oral; details: in vivo, po; procedure, shortened: as §2
Rattus norvegicus [27] = organism: Rattus norvegicus; assay: […]; type: ADME, organism-based, Urine; set-up: dose 30 mg/kg, route oral; details: in vivo, po, 30 mg/kg; procedure, shortened: as §3
[28] = Mean excretion of Cl- in conscious rats at a dose of 1.0 mg/kg given orally; type: functional, Urine; details: route oral; procedure, shortened: as §4
[29] = as §5; type: functional, Urine; details: route oral; procedure, shortened: as §4

Structure (SMILES)	Mean excretion of K+ (Rattus norvegicus [4]) [m equiv]	Mean excretion of Cl- (Rattus norvegicus [5]) [m equiv]	Mean excretion of Cl- (Rattus norvegicus [6]) [m equiv]	Mean urine volume (Rattus norvegicus [7]) [mL]	Mean excretion of K+ (Rattus norvegicus [8]) [m equiv]	Mean excretion of Na+ (Rattus norvegicus [9]) [m equiv]	Mean excretion of Cl- (Rattus norvegicus [10]) [m equiv]	Mean excretion of K+ (Rattus norvegicus [11]) [m equiv]	Mean excretion of K+ (Rattus norvegicus [12]) [m equiv]	Mean excretion of Na+ (Rattus norvegicus [13]) [m equiv]	Mean urine volume (Rattus norvegicus [14]) [mL]	Mean excretion of Na+ (Rattus norvegicus [15]) [m equiv]	Mean excretion of K+ (Rattus norvegicus [17]) [m equiv]	Mean excretion of Na+ (Rattus norvegicus [18]) [m equiv]	Mean excretion of Na+ (Rattus norvegicus [19]) [m equiv]	Mean urine volume (Rattus norvegicus [20]) [mL]	Mean excretion of Cl- (Rattus norvegicus [21]) [m equiv]	Mean excretion of Na+ (Rattus norvegicus [22]) [m equiv]	Mean excretion of K+ (Rattus norvegicus [25]) [m equiv]	Mean urine volume (Rattus norvegicus [27]) [mL]	other results
CN(C)CC(c1ccccc1)c1nnc2n1-c1ccc(Cl)cc1C(c1ccc(Cl)cc1)=NC2 (centres undefined)																					T/C 1 [1]: 1.49
Clc1ccc2c(c1)C(c1ccccc1)=NCc1nnc(C(CN3CCCC3)c3ccccc3)n1-2 (centres undefined)																					T/C 1 [2]: 1.33
COc1cccc(C2=NCc3nnc(C(CN(C)C)c4ccccc4)n3-c3ccc(Cl)cc32)c1 (centres undefined)																					T/C 1 [3]: 1.34
Nc1nc(N)c2nc(-c3ccccc3)c(N)nc2n1	0.06	1.15	0.81	4.32	0.12	0.6	0.74	0.04	0.08	0.88	7.01	0.4	0.1	0.83	1	6.45	0.47	1.41	0.1	9.28	Mean urine volume (Rattus norvegicus [16]): 3.5 mL; Mean excretion of Cl- (Rattus norvegicus [23]): 0.7 m equiv; Mean urine volume (Rattus norvegicus [24]): 2.22 mL; Mean excretion of Cl- (Rattus norvegicus [26]): 0.68 m equiv
NS(=O)(=O)c1cc(C(=O)O)c(NCc2ccco2)cc1Cl [FUROSEMIDE]	0.67			5.23	0.22	0.83		0.46	0.34	3.52	27.8	0.82	0.21	0.86	1.13	8.48		2.37	0.27	18.3	Mean urine volume [28]: 4.7 mL; Mean urine volume [29]: 4.45 mL
NS(=O)(=O)c1cc2c(cc1Cl)NCNS2(=O)=O [HYDROCHLOROTHIAZIDE]	0.36	2.03	1.91	8.48	0.26	1.59	1.78	0.3	0.31	1.9	10.61	1.32	0.32	1.66	1.86	9.24	1.42	1.86	0.34	10.03	Mean urine volume [28]: 8.87 mL; Mean excretion of Cl- (Rattus norvegicus [23]): 2.09 m equiv; Mean urine volume [29]: 7.18 mL; Mean excretion of Cl- (Rattus norvegicus [26]): 1.77 m equiv

Reference: ChEMBL document CHEMBL1124476, “1-(2-aminoethyl)-6-aryl-4H- [1,2,4]triazolo[4,3-a][1,4]benzodiazepines with diuretic and natriuretic activity” (J Med Chem, 1989)
